The results in this text go back to ChEMBL document CHEMBL2390866, “Novel pyrimidoazepine analogs as serotonin 5-HT(2A) and 5-HT(2C) receptor ligands for the treatment of obesity” (Eur J Med Chem, 2013).

Assay [1] concerns Mus musculus. Nature of the assay: Antiobesity activity in C57BL/6 mouse assessed as inhibition of body weight gain at 50 mg/kg, ip measured after 2 to 12 hrs relative to vehicle-treated control. Type of assay: functional. The note with it: C57BL/6, ip, route intraperitoneal.
For assay [2], the system named is Mus musculus. Nature of the assay: Antiobesity activity in C57BL/6 mouse assessed as inhibition of food intake at 50 mg/kg, ip measured after 2 to 12 hrs relative to vehicle-treated control. Type of assay: functional. The note with it: C57BL/6, ip, route intraperitoneal. A digest of the protocol: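 Male mice were acclimated 1 week at 23 ± 3 °C and 50 ± 20% humidity, then fasted 24 h. They were dosed once intraperitoneally with vehicle or compound: 50 mg/kg in C57BL/6, or 12.5, 25 or 50 mg/kg in B6.V-Lep^ob/J. Food intake was measured at 2, 6 and 12 h versus vehicle control.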

Assay [3] has as its target T1, 5-hydroxytryptamine receptor 2A (Homo sapiens, UniProt P28223). Briefly: Antagonist activity at serotonin-activated human recombinant 5HT-2A receptor expressed in HEK293 cells assessed as decrease in intracellular calcium level after 5 mins measured for 1 min by fluorescence assay. Type of assay: functional, cell-based. As to conditions: read-out: EC50 (the source's name). In a few lines:
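Cells were washed with HBSS/20 mM HEPES, then loaded 50 min with Fluo-4 NW dye in HBSS with 2.5 mM probenecid. Compound was added for 5 min at 37 °C, then serotonin; fluorescence followed 1 min. Run in duplicate or quadruplicate, repeated several times; IC50 by nonlinear regression.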

Assay [4] has as its target T2, 5-hydroxytryptamine receptor 2C (Homo sapiens, UniProt P28335).
T2 sequence (P28335 whole entry): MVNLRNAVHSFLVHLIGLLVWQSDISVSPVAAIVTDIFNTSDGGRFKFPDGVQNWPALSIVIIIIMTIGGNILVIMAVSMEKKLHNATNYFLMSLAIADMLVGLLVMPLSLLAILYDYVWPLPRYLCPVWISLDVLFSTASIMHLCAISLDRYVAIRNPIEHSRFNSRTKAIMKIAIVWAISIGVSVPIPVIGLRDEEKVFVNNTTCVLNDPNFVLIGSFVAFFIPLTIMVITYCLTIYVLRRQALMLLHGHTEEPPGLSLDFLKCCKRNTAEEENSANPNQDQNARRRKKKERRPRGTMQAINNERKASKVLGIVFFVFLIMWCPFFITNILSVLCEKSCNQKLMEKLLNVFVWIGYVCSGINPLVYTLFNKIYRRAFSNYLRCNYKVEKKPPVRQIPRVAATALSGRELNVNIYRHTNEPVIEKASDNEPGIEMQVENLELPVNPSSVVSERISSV
Nature of the assay: Antagonist activity at serotonin-activated human recombinant 5HT-2C receptor expressed in HEK293 cells assessed as decrease in intracellular calcium level after 5 mins measured for 1 min by fluorescence assay. The note with it: read-out: EC50 (the source's name). Type of assay: functional, cell-based. In a few lines:
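Intracellular calcium read on HEK293 cells stably expressing human receptor, seeded 10,000 cells/well and grown 24 h at 37 °C, 5% CO2. Cells were washed with HBSS/20 mM HEPES, then loaded 50 min with Fluo-4 NW dye in HBSS with 2.5 mM probenecid. Compound was added for 5 min at 37 °C, then serotonin; fluorescence followed 1 min. Run in duplicate or quadruplicate, repeated several times; IC50 by nonlinear regression.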

Assay [5] has as its target T1, 5-hydroxytryptamine receptor 2A. Briefly: Displacement of [3H]-ketanserin from human recombinant 5HT-2A receptor expressed in CHOK1 cell membranes after 60 mins. More on the design: species or system CHO-K1. A digest of the protocol: (§1)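 Buffer was 50 mM Tris-HCl pH 7.4 with 5 mM CaCl2 and 0.1% ascorbic acid. Test compound added at a range of concentrations.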
For assay [6], the target named is T2, 5-hydroxytryptamine receptor 2C. Briefly: Displacement of [3H]-mesulergine from human recombinant 5HT-2C receptor expressed in CHOK1 cell membranes after 30 mins. More on the design: species or system CHO-K1. In a few lines:
(§2)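 Frozen CHO-K1 membranes expressing recombinant human 5-HT2C incubated with 1 nM [3H]mesulergine in 50 mM Tris-HCl pH 7.4 containing 0.1% ascorbic acid and pargyline. Mianserin defined nonspecific binding.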

Assay [7] has the same target. Briefly: Agonist activity at serotonin-activated human recombinant 5HT-2C receptor expressed in HEK293 cells assessed as increase in intracellular calcium level after 5 mins measured for 1 min by fluorescence assay. Format: functional, cell-based.
The target in assay [8] is D(2) dopamine receptor (Homo sapiens, UniProt P14416). Nature of the assay: Displacement of [3H]-methylspiperone from dopamine D2L receptor (unknown origin) after 60 mins. In a few lines: (§3)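 Receptor membranes incubated at 27 °C, 60 min for D2L and 30 min for D3, with [3H]methylspiperone (0.2 nM for D2L, 0.25 nM for D3) and test compound at a range of concentrations. Buffer was 50 mM Tris-HCl pH 7.4, 10 mM MgCl2, 1 mM EDTA, 120 mM NaCl. Nonspecific binding defined with haloperidol (D2) or GR103691 (D3). IC50 obtained by nonlinear regression.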
Chain of D(2) dopamine receptor (P14416 whole entry): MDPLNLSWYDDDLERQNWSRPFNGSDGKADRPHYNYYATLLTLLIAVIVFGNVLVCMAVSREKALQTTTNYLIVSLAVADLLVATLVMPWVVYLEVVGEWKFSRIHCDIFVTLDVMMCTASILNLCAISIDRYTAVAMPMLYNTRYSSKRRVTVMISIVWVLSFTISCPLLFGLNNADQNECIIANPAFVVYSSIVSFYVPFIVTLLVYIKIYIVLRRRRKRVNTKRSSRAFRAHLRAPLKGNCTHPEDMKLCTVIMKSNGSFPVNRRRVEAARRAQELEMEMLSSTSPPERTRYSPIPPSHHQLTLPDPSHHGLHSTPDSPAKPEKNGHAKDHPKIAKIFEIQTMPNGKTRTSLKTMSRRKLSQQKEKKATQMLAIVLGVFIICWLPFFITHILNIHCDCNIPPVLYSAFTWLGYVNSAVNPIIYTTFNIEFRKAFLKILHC

For assay [9], the target named is D(3) dopamine receptor (Homo sapiens, UniProt P35462). Briefly: Displacement of [3H]-methylspiperone from dopamine D3 receptor (unknown origin) after 30 mins. In a few lines:
as §3

A short description of assay [10]: Displacement of [3H]-YM-09151-2 from cloned dopamine D4.2 receptor (unknown origin) expressed in Sf9 cells after 60 mins. Further details: species or system Homo sapiens. In a few lines:
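Sf9 membranes with cloned D4.2 receptor incubated with 0.2 nM [3H]YM-09151-2 for 60 min at 27 °C in 50 mM Tris-HCl pH 7.4, 5 mM MgCl2, 5 mM EDTA, 5 mM KCl, 1.5 mM CaCl2. Clozapine defined nonspecific binding. Filtered on glass-fiber filters presoaked in 0.3% PEI.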

Assay [11] has as its target 5-hydroxytryptamine receptor 6 (Homo sapiens, UniProt P50406). Nature of the assay: Displacement of [3H]-LSD from human recombinant 5HT-6 receptor expressed in CHOK1 cell membranes after 60 mins. More on the design: species or system CHO-K1. A digest of the protocol:
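CHO-K1 membranes expressing human 5-HT6 incubated with 1 nM [3H]LSD for 60 min at 27 °C in 50 mM Tris-HCl pH 7.4 containing 4 mM CaCl2 and 0.1% ascorbic acid. Terminated by filtration on glass-fiber filters presoaked in 0.5% PEI. Methiothepin defined nonspecific binding.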

Assay [12] deals with 5-hydroxytryptamine receptor 7 (Homo sapiens, UniProt P34969). Briefly: Displacement of [3H]-LSD from human recombinant 5HT-7 receptor expressed in CHOK1 cell membranes after 120 mins. More on the design: species or system CHO-K1. A digest of the protocol:
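CHO-K1 membranes expressing human 5-HT7 incubated with 3 nM [3H]LSD for 120 min at 27 °C in 50 mM Tris-HCl pH 7.4, 10 mM MgSO4, 0.5 mM EDTA. Filtered on glass-fiber filters presoaked in 0.3% PEI. Methiothepin defined nonspecific binding.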

Assay [13] concerns the target T3, 5-hydroxytryptamine receptor 1A (Homo sapiens, UniProt P08908).
T3 sequence (P08908 whole entry): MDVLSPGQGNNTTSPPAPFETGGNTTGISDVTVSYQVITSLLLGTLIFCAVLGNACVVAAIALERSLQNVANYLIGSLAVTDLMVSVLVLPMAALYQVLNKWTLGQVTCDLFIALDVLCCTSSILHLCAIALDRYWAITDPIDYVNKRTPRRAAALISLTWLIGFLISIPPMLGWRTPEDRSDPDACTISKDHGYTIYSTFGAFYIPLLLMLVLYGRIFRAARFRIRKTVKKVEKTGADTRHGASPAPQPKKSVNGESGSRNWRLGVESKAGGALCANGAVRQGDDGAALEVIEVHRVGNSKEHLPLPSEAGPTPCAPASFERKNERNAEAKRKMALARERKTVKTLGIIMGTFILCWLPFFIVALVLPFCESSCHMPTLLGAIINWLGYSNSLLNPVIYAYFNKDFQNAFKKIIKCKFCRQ
Briefly: Displacement from [3H]8-OH-DPAT from human recombinant 5HT-1A receptor expressed in HEK293 cells after 120 mins. Format: cell-based. In a few lines: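 Membranes from HEK293-EBNA cells stably expressing recombinant human 5-HT1A. Incubated with 2 nM [3H]8-OH-DPAT and test compound at a range of concentrations in 50 mM Tris-HCl pH 7.4 with 5 mM MgSO4.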

Assay [14] addresses T1, 5-hydroxytryptamine receptor 2A. Nature of the assay: Displacement of [3H]-ketanserin from human recombinant 5HT-2A receptor expressed in CHOK1 cell membranes at 10 uM after 60 mins relative to control. As to conditions: CHO-K1. A digest of the protocol: as §1
Assay [15] concerns the target T4, 5-hydroxytryptamine receptor 2C (Homo sapiens) (UniProt P28335).
T4 sequence (whole entry): T2 sequence (P28335 whole entry)
Briefly: Displacement of [3H]-mesulergine from human recombinant 5HT-2C receptor expressed in CHOK1 cell membranes at 10 uM after 30 mins relative to control. As to conditions: CHO-K1. A digest of the protocol: as §2

T1 sequence (P28223 whole entry): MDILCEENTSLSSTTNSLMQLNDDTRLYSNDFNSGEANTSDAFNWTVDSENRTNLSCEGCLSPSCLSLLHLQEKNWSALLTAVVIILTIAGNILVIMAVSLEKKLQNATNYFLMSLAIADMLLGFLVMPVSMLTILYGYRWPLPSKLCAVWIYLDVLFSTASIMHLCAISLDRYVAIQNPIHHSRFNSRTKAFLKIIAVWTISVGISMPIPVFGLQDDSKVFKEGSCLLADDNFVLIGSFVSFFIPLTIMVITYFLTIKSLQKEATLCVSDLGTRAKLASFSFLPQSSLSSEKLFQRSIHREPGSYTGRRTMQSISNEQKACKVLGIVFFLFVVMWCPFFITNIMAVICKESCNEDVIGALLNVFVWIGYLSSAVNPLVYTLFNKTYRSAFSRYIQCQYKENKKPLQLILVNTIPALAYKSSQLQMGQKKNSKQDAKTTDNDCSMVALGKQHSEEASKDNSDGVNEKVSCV
Chain of D(3) dopamine receptor (P35462 whole entry): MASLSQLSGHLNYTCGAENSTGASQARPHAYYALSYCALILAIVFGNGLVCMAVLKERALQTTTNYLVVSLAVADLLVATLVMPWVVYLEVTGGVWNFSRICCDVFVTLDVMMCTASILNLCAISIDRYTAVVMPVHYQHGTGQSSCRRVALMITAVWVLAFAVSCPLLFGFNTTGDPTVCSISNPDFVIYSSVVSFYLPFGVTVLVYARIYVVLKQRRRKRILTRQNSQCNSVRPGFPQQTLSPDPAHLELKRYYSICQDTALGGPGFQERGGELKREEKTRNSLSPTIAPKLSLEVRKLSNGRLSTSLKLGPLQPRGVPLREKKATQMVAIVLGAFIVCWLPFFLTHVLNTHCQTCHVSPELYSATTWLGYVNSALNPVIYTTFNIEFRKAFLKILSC
Chain of 5-hydroxytryptamine receptor 7 (P34969 whole entry): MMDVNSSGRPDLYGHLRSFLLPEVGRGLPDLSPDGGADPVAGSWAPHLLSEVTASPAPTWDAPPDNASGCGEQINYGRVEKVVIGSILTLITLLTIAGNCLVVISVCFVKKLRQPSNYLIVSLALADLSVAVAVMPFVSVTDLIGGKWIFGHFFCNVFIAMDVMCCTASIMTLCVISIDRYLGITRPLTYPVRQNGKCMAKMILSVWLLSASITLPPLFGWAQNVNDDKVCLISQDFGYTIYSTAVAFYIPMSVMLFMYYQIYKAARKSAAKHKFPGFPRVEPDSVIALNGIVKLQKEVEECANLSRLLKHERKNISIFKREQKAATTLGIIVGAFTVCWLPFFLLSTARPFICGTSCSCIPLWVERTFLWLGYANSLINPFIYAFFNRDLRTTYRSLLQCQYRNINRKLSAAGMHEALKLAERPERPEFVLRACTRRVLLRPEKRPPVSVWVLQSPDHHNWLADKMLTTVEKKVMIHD
Chain of 5-hydroxytryptamine receptor 6 (P50406 whole entry): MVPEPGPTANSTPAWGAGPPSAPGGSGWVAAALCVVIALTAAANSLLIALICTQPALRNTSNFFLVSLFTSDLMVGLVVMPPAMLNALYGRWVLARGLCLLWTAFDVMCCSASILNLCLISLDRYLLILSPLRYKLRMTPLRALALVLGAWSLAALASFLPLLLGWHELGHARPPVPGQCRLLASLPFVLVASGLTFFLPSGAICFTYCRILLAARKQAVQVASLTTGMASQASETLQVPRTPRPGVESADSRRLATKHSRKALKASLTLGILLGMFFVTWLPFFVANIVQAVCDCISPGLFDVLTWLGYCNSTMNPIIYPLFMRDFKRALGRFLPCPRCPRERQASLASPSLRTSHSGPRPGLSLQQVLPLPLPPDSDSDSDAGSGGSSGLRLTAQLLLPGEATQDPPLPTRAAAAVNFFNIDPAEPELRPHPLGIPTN

On to `CN1CCN(c2nc3c(c(Nc4ccc(F)cc4)n2)CCNCC3)CC1`, for which the inhibition in vivo at 50 mg/kg in [1] came out at 5.61%; in assay [2], 11%. Also, the IC50 was determined as 153 nM in assay [3], 1500 nM in assay [4], 215 nM in [5] and 337 nM in assay [6].

On to `CCN(CC)c1nc(N2CCN(C)CC2)nc2c1CCNCC2`, for which the inhibition in vivo at 50 mg/kg in assay [1] came out at 9.01%; in assay [2], 4.17%. In addition, the IC50 is 2900 nM in assay [3], > 10000 nM in assay [5] and > 10000 nM in assay [6].

Take `COc1cccc(Nc2nc(N3CCN(C)CC3)nc3c2CCNCC3)c1`: the IC50 was 2300 nM in assay [4], > 10000 nM in assay [5] and 2850 nM in assay [6].

With `CN1CCN(c2nc3c(c(N4CCSCC4)n2)CCNCC3)CC1`, the inhibition in vivo at 50 mg/kg is -15% in assay [1] and 2.1% in assay [2]. Moreover, the IC50 in assay [3] is 687 nM; in assay [5], > 10000 nM; in [6], > 10000 nM. Moreover, in [7], the EC50 was > 10000 nM.

As to `CCNc1nc(N2CCN(C)CC2)nc2c1CCNCC2`, the IC50 in assay [5] and in [6] was > 10000 nM in each case. The EC50 in assay [7] was > 10000 nM.

As to `Fc1ccc(Nc2nc(Cc3ccccc3)nc3c2CCNCC3)cc1`, the IC50 was 2.6 nM in assay [4], 1.95 nM in assay [5] and 8.5 nM in [6].

As to `CN1CCN(c2nc3c(c(N4CCOCC4)n2)CCNCC3)CC1`, the IC50 in assay [5] and in [6] was > 10000 nM each time. Further, the EC50 in assay [7] amounted to 9600 nM.

Regarding `c1ccc(Cc2nc3c(c(N4CCSCC4)n2)CCNCC3)cc1`, the inhibition in vivo at 50 mg/kg in [1] was determined as 12%; in assay [2], 18.4%. Moreover, the IC50 in assay [3] was 96.3 nM; in assay [5], 1270 nM; in assay [6] it was 333 nM.

Regarding `Fc1cccc(Nc2nc(Cc3ccccc3)nc3c2CCNCC3)c1`, the inhibition in vivo at 50 mg/kg was 68.9% in assay [1] and 69.4% in [2]. For the same compound, the IC50 in assay [8] was found to be 63.3 nM; in [9], 674 nM; in assay [10] it was 735 nM; in assay [11] it was 22.2 nM; in [12], 1060 nM; in assay [13], 1250 nM. Also, the results for the IC50 in assay [3], in [5] and in assay [6] were 27.9 nM, 4.92 nM and 13.3 nM, respectively.

Take `CNc1nc(N2CCN(C)CC2)nc2c1CCNCC2`: the IC50 in assay [3] is 1200 nM; in [5] it was > 10000 nM; in assay [6], > 10000 nM.

Consider `CN1CCN(c2nc3c(c(N(C)C)n2)CCNCC3)CC1`, for which the inhibition in vivo at 50 mg/kg in assay [1] is 12.2%; in assay [2], 12.5%. The IC50 in [5] and in assay [6] was > 10000 nM each time. The EC50 in assay [7] stood at 1200 nM.

For `COc1cccc(Nc2nc(Cc3ccccc3)nc3c2CCNCC3)c1`, the inhibition in vivo at 50 mg/kg in assay [1] came to 63.9%; in assay [2], 55.8%. The IC50 in assay [8] came to 163 nM; in assay [9], 941 nM; in [10] it was 549 nM; in [11], 30.4 nM; in assay [12] it was 497 nM; in assay [13], 823 nM. In addition, the IC50 amounted to 77.6 nM in [3], 9.2 nM in [4], 84.4 nM in assay [5] and 37.3 nM in assay [6].

With `CCN(CC)c1nc(Nc2ccc(Cl)cc2)c2cn[nH]c2n1`, the inhibition in assay [14] is 86%; in assay [15] it was 80%. Further, the values for the IC50 in assay [5] and in [6] were 1890 nM and 991 nM, respectively.

Turning to `CCNc1nc(Nc2ccc(F)cc2)c2cn[nH]c2n1`, the inhibition in [14] came out at 39%; in assay [15] it was 23%. Also, the IC50 in assay [5] and in [6] was > 10000 nM each time.

For `Cc1ccc(CNc2nc(Nc3ccc(F)cc3)c3cn[nH]c3n2)cc1`, the inhibition in [14] worked out at 93%; in assay [15], 66%. Also, the IC50 came to 947 nM in [5] and 5830 nM in assay [6].
